# Measurements as given in ChEMBL document CHEMBL1156597, “Structure-activity relationship of kahalalide F synthetic analogues” (J Med Chem, 2008).
# Legend:
# LoVo [1] = assay: Cytotoxicity against human LoVo cells after 48 hrs by SRB assay; format: functional; details: for CC50: read-out: LC50 (the source's name)
# PANC-1 = assay: Cytotoxicity against human PANC1 cells after 48 hrs by SRB assay; format: functional; details: PANC-1, 48 h; for CC50: read-out: LC50 (the source's name)
# In short: (§1)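 Cells grown in RPMI 1640 with 10% FBS and penicillin/streptomycin at 37 °C and 5% CO₂, trypsinized, then seeded at 5 × 10³/well. After 18 h drug-free attachment, samples in DMSO/EtOH/PBS (0.5:0.5:99) were added for 48 h continuous exposure. Cells were fixed with cold TCA (1 h, 4 °C) and stained with SRB (10 min). Tris-solubilized stain read at 490 nm. Triplicate wells, mean ± SD; GI₅₀ derived.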
# SK-MEL-28 = assay: Cytotoxicity against human SK-MEL-28 cells after 48 hrs by SRB assay; format: functional, cell-based; details: Homo sapiens, SK-MEL-28, 48 h; for CC50: read-out: LC50 (the source's name); in short: as §1
# HT-29 = assay: Cytotoxicity against human HT29 cells after 48 hrs by SRB assay; format: functional, cell-based; details: Homo sapiens, HT-29, 48 h; for CC50: read-out: LC50 (the source's name); in short: as §1
# DU-145 = assay: Cytotoxicity against human DU145 cells after 48 hrs by SRB assay; format: functional, cell-based; details: Homo sapiens, DU-145, 48 h; for CC50: read-out: LC50 (the source's name); in short: as §1
# [2] = Cytotoxicity against human IGROV-ET cells after 48 hrs by SRB assay; format: functional; details: for CC50: read-out: LC50 (the source's name); in short: as §1
# [3] = Cytotoxicity against human IGROV cells after 48 hrs by SRB assay; format: functional; details: for CC50: read-out: LC50 (the source's name); in short: as §1
# LoVo [4] = assay: Cytotoxicity against human doxorubicin resistant LoVo cells after 48 hrs by SRB assay; format: functional; details: for CC50: read-out: LC50 (the source's name); in short: as §1
# A549 = assay: Cytotoxicity against human A549 cells after 48 hrs by SRB assay; format: functional, cell-based; details: Homo sapiens, A549, 48 h; in short: as §1
# LNCaP = assay: Cytotoxicity against human LNcaP cells after 48 hrs by SRB assay; format: functional; details: for CC50: read-out: LC50 (the source's name); in short: as §1
# K562 = assay: Cytotoxicity against human K562 cells after 48 hrs by SRB assay; format: functional; details: K562, 48 h; for CC50: read-out: LC50 (the source's name); in short: as §1
# HeLa = assay: Cytotoxicity against human HeLa cells after 48 hrs by SRB assay; format: functional; details: for CC50: read-out: LC50 (the source's name); in short: as §1
# SK-BR-3 = assay: Cytotoxicity against human SKBR3 cells after 48 hrs by SRB assay; format: functional; details: SK-BR-3, 48 h; for CC50: read-out: LC50 (the source's name); in short: as §1
# [5] = Cytotoxicity against human HeLa-APL cells after 48 hrs by SRB assay; format: functional; in short: as §1
SMILES,CC50 (LoVo [1]),GI50 (PANC-1),TGI (PANC-1),CC50 (PANC-1),CC50 (SK-MEL-28),CC50 (HT-29),CC50 (DU-145),CC50 [2],CC50 [3],CC50 (LoVo [4]),LC50 (A549),GI50 (LoVo [1]),TGI (LoVo [1]),CC50 (HeLa),GI50 (SK-BR-3; read-out: GI50),CC50 (SK-BR-3),GI50 (SK-MEL-28; read-out: GI50),GI50 (DU-145; read-out: GI50),GI50 ([3]; read-out: GI50),LC50 (concentration giving 50% net cell kill) [5],other results
C/C=C1\NC(=O)[C@H](Cc2ccccc2)NC(=O)[C@@H](C(C)C)NC(=O)[C@@H]([C@H](C)CC)NC(=O)[C@H](NC(=O)[C@H](NC(=O)[C@H](CCCN)NC(=O)[C@H]2CCCN2C(=O)[C@H](NC(=O)CCCCCCCCCCCCC)C(C)C)[C@H](C)CC)[C@H](C)OC(=O)[C@H](C(C)C)NC1=O,3980 nM,2450 nM,2400 nM,2160 nM,1870 nM,6890 nM,17900 nM,5190 nM,5330 nM,5370 nM,2650 nM,–,–,–,–,–,–,–,–,–,GI50 (LNCaP): 7210 nM; TGI (LNCaP): 8100 nM; CC50 (LNCaP): 8020 nM; GI50 (K562): 3000 nM; TGI (K562): 3470 nM; CC50 (K562): 3390 nM
C/C=C1\NC(=O)[C@H](Cc2ccc([N+](=O)[O-])cc2)NC(=O)[C@@H](C(C)C)NC(=O)[C@@H]([C@H](C)CC)NC(=O)[C@H](NC(=O)[C@H](NC(=O)[C@H](CCCN)NC(=O)[C@H]2CCCN2C(=O)[C@H](NC(=O)[C@@H](NC(=O)[C@@H](NC(=O)[C@H](NC(=O)CC[C@@H](C)CC)C(C)C)[C@@H](C)O)C(C)C)C(C)C)[C@H](C)CC)[C@H](C)OC(=O)[C@H](C(C)C)NC1=O,311 nM,1290 nM,1430 nM,1580 nM,436 nM,409 nM,561 nM,636 nM,197 nM,209 nM,891 nM,317 nM,314 nM,185 nM,366 nM,451 nM,188 nM,261 nM,682 nM,783 nM,TGI (SK-BR-3): 406 nM; GI50 (SK-MEL-28): 235 nM; GI50 (HT-29): 419 nM; TGI (HT-29): 411 nM; TGI (DU-145): 3640 nM; GI50 [2]: 811 nM; GI50 ([2]; read-out: GI50): 1050 nM; GI50 [3]: 417 nM; GI50 [5]: 569 nM; TGI [5]: 700 nM; GI50 (LoVo [4]): 90.4 nM; TGI (LoVo [4]): 141 nM; GI50 (A549): 724 nM; GI50 (A549; read-out: GI50): 562 nM; GI50 (LNCaP): 482 nM; TGI (LNCaP): 511 nM; CC50 (LNCaP): 669 nM
C/C=C1\NC(=O)[C@H](Cc2ccc(F)cc2)NC(=O)[C@@H](C(C)C)NC(=O)[C@@H]([C@H](C)CC)NC(=O)[C@H](NC(=O)[C@H](NC(=O)[C@H](CCCN)NC(=O)[C@H]2CCCN2C(=O)[C@H](NC(=O)[C@@H](NC(=O)[C@@H](NC(=O)[C@H](NC(=O)CC[C@@H](C)CC)C(C)C)[C@@H](C)O)C(C)C)C(C)C)[C@H](C)CC)[C@H](C)OC(=O)[C@H](C(C)C)NC1=O,330 nM,1460 nM,1530 nM,1580 nM,953 nM,479 nM,893 nM,649 nM,381 nM,512 nM,1040 nM,393 nM,361 nM,2820 nM,519 nM,389 nM,699 nM,891 nM,812 nM,837 nM,TGI (SK-BR-3): 448 nM; GI50 (SK-MEL-28): 819 nM; GI50 (HT-29): 452 nM; TGI (HT-29): 462 nM; GI50 (DU-145): 893 nM; GI50 [2]: 791 nM; GI50 ([2]; read-out: GI50): 971 nM; GI50 [3]: 558 nM; GI50 [5]: 737 nM; TGI [5]: 786 nM; GI50 (LoVo [4]): 413 nM; TGI (LoVo [4]): 460 nM; TGI (A549): 1030 nM; GI50 (A549; read-out: GI50): 1010 nM; GI50 (LNCaP): 514 nM; TGI (LNCaP): 620 nM; CC50 (LNCaP): 747 nM
C/C=C1\NC(=O)[C@H](Cc2ccc(I)cc2)NC(=O)[C@@H](C(C)C)NC(=O)[C@@H]([C@H](C)CC)NC(=O)[C@H](NC(=O)[C@H](NC(=O)[C@H](CCCN)NC(=O)[C@H]2CCCN2C(=O)[C@H](NC(=O)[C@@H](NC(=O)[C@@H](NC(=O)[C@H](NC(=O)CC[C@@H](C)CC)C(C)C)[C@@H](C)O)C(C)C)C(C)C)[C@H](C)CC)[C@H](C)OC(=O)[C@H](C(C)C)NC1=O,358 nM,1200 nM,1300 nM,1410 nM,354 nM,423 nM,117 nM,776 nM,179 nM,225 nM,181 nM,365 nM,361 nM,156 nM,305 nM,327 nM,160 nM,148 nM,670 nM,605 nM,TGI (SK-BR-3): 315 nM; GI50 (SK-MEL-28): 202 nM; GI50 (HT-29): 396 nM; TGI (HT-29): 407 nM; GI50 (DU-145): 131 nM; GI50 [2]: 955 nM; GI50 ([2]; read-out: GI50): 1190 nM; GI50 [3]: 394 nM; GI50 [5]: 313 nM; TGI [5]: 416 nM; GI50 (LoVo [4]): 134 nM; TGI (LoVo [4]): 183 nM; GI50 (A549): 203 nM; GI50 (A549; read-out: GI50): 226 nM; GI50 (LNCaP): 345 nM; TGI (LNCaP): 512 nM; CC50 (LNCaP): 686 nM
C/C=C1\NC(=O)[C@H](Cc2c(F)c(F)c(F)c(F)c2F)NC(=O)[C@@H](C(C)C)NC(=O)[C@@H]([C@H](C)CC)NC(=O)[C@H](NC(=O)[C@H](NC(=O)[C@H](CCCN)NC(=O)[C@H]2CCCN2C(=O)[C@H](NC(=O)[C@@H](NC(=O)[C@@H](NC(=O)[C@H](NC(=O)CC[C@@H](C)CC)C(C)C)[C@@H](C)O)C(C)C)C(C)C)[C@H](C)CC)[C@H](C)OC(=O)[C@H](C(C)C)NC1=O,386 nM,2110 nM,3420 nM,2810 nM,1120 nM,256 nM,1000 nM,1150 nM,1100 nM,374 nM,1270 nM,469 nM,426 nM,1300 nM,556 nM,435 nM,1280 nM,1370 nM,2070 nM,983 nM,TGI (SK-BR-3): 492 nM; TGI (SK-MEL-28): 1200 nM; GI50 (HT-29): 1090 nM; TGI (HT-29): 1740 nM; TGI (DU-145): 1170 nM; TGI [3]: 1740 nM; GI50 [5]: 1450 nM; TGI [5]: 1200 nM; GI50 (LoVo [4]): 496 nM; TGI (LoVo [4]): 432 nM; TGI (A549): 1530 nM; GI50 (A549; read-out: GI50): 1850 nM; GI50 (LNCaP): 504 nM; TGI (LNCaP): 681 nM; CC50 (LNCaP): 778 nM
C/C=C1\NC(=O)[C@H](Cc2ccccc2)NC(=O)[C@@H](C(C)C)NC(=O)[C@@H]([C@H](C)CC)NC(=O)[C@H](NC(=O)[C@H](NC(=O)[C@H](CCCNC(=O)CCOCCOCCNC(=O)OCC2c3ccccc3-c3ccccc32)NC(=O)[C@H]2CCCN2C(=O)[C@H](NC(=O)[C@@H](NC(=O)[C@@H](NC(=O)[C@H](NC(=O)CCCC(C)C)C(C)C)[C@@H](C)O)C(C)C)C(C)C)[C@H](C)CC)[C@H](C)OC(=O)[C@H](C(C)C)NC1=O,43.2 nM,–,–,141 nM,10.3 nM,263 nM,557 nM,216 nM,404 nM,238 nM,32 nM,44.3 nM,61.7 nM,767 nM,39.6 nM,392 nM,68.4 nM,16.4 nM,36.1 nM,528 nM,GI50 (HeLa): 56.4 nM; TGI (HeLa): 119 nM; GI50 (SK-BR-3): 53.4 nM; GI50 (SK-MEL-28): 840 nM; GI50 (HT-29): 85.3 nM; TGI (HT-29): 117 nM; TGI (DU-145): 15.7 nM; GI50 [3]: 79.9 nM; GI50 [5]: 53.8 nM; TGI [5]: 89.7 nM; GI50 (LoVo [4]): 199 nM; TGI (LoVo [4]): 179 nM; CC50 (K562): 15.4 nM
C/C=C1\NC(=O)[C@H](c2ccccc2)NC(=O)[C@@H](C(C)C)NC(=O)[C@@H]([C@H](C)CC)NC(=O)[C@H](NC(=O)[C@H](NC(=O)[C@H](CCCN)NC(=O)[C@H]2CCCN2C(=O)[C@H](NC(=O)[C@@H](NC(=O)[C@@H](NC(=O)[C@H](NC(=O)CCCC(C)C)C(C)C)[C@@H](C)O)C(C)C)C(C)C)[C@H](C)CC)[C@H](C)OC(=O)[C@H](C(C)C)NC1=O,341 nM,1660 nM,1660 nM,1660 nM,1110 nM,416 nM,872 nM,536 nM,498 nM,333 nM,1090 nM,417 nM,533 nM,903 nM,438 nM,360 nM,1110 nM,872 nM,503 nM,912 nM,TGI (SK-BR-3): 386 nM; TGI (SK-MEL-28): 1110 nM; GI50 (DU-145): 872 nM; GI50 [2]: 797 nM; GI50 ([2]; read-out: GI50): 806 nM; GI50 [3]: 720 nM; GI50 (LoVo [4]): 409 nM; TGI (A549): 1090 nM; GI50 (A549; read-out: GI50): 1090 nM; GI50 (K562): 1810 nM; TGI (K562): 1810 nM; CC50 (K562): 1810 nM
